In ChEMBL document CHEMBL4130356, “Design, synthesis and 2D QSAR study of novel pyridine and quinolone hydrazone derivatives as potential antimicrobial and antitubercular agents” (Eur J Med Chem, 2017):
Values after ≈ are worked out from the molar mass of the structure shown. Active and inactive are the calls of the source. The rule behind the calls is not given here.

Assays:
Escherichia coli [1] = assay: Antimicrobial activity against Escherichia coli RCMB 010052 after 24 hrs by serial dilution method; format: functional; conditions: RCMB 010052, 24 h
Outline: (§1)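 Serial twofold dilution in microtiter plates starting from a 100 mmol stock in DMSO; final concentrations 125 down to 0.12 […]. Incubated at 37°C and read on a microplate reader after 24 h. Ciprofloxacin was the reference. Run in triplicate, with the average taken. MIC was the lowest concentration inhibiting growth.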

Streptococcus pneumoniae [2] = assay: Antimicrobial activity against Streptococcus pneumoniae RCMB 010010 after 24 hrs by serial dilution method; format: functional; conditions: RCMB 010010, 24 h; outline: as §1
Candida albicans [3] = assay: Antimicrobial activity against Candida albicans RCMB 05036 assessed as diameter of zone inhibition at 100 ug/ml after 48 hrs by agar well diffusion assay; format: functional; conditions: for zone of inhibition at 100 µg/mL: RCMB 05036, 48 h, read-out: DIZ
Outline: (§2)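 Agar well diffusion on malt agar plates seeded with the fungus, using 1 cm wells. Plates were held at 4°C for 1 h for diffusion, then incubated at 28°C. Inhibition zone diameters were measured at 48 h. Amphotericin B was the positive control. Run in triplicate, with the mean zone reported.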

Pseudomonas aeruginosa [4] = conditions: RCMB 010043
Streptococcus pneumoniae [5] = assay: Antimicrobial activity against Streptococcus pneumoniae RCMB 010010 assessed as diameter of zone inhibition at 100 ug/ml after 24 hrs by agar well diffusion assay; format: functional; conditions: for zone of inhibition at 100 µg/mL: RCMB 010010, 24 h, read-out: DIZ
Outline: (§3)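 Agar well diffusion on nutrient agar plates seeded with the bacterium, using 1 cm wells. Plates were held at 4°C for 1 h for diffusion, then incubated at 37°C. Inhibition zone diameters were measured at 24 h. Ciprofloxacin was the positive control. Run in triplicate, with the mean zone reported.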

Pseudomonas aeruginosa [6] = conditions: RCMB 010043, 100 ug/ml
WI-38 = assay: Cytotoxicity against human WI38 cells assessed as reduction in cell viability after 24 hrs by crystal violet staining-based colorimetric method; conditions: WI-38, 24 h
Outline: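 WI-38 cells were grown in DMEM with 10% FBS at 37°C and 5% CO2, then seeded at 1×10^4 cells/well. Serial twofold dilutions were added, three wells per concentration. Viability was read by crystal violet stain, solubilised in 30% acetic acid, at 490 nm. Run in triplicate. IC50 was estimated from dose-response plots.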

Aspergillus fumigatus [7] = assay: Antimicrobial activity against Aspergillus fumigatus RCMB 02568 after 48 hrs by serial dilution method; format: functional; conditions: RCMB 02568, 48 h
Outline: as §1, with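 “28°C” for “37°C”, “48” for “24”, “Amphotericin B” for “Ciprofloxacin”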

Candida albicans [8] = assay: Antimicrobial activity against Candida albicans RCMB 05036 after 48 hrs by serial dilution method; format: functional; conditions: RCMB 05036, 48 h
Outline: as §1, with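 “28°C” for “37°C”, “48” for “24”, “Amphotericin B” for “Ciprofloxacin”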

Escherichia coli [9] = assay: Antimicrobial activity against Escherichia coli RCMB 010052 assessed as diameter of zone inhibition at 100 ug/ml after 24 hrs by agar well diffusion assay; format: functional; conditions: for zone of inhibition at 100 µg/mL: RCMB 010052, 24 h, read-out: DIZ; outline: as §3
[10] = Selectivity index, ratio of IC50 for human WI38 cells to MIC for Mycobacterium tuberculosis RCMB 010126 clinical isolate; format: toxicity; conditions: read-out: Selectivity Index
Outline: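 WI-38 human lung fibroblasts grown in DMEM with 10% FBS at 37°C and 5% CO2, seeded at 1×10^4 cells/well, and exposed to serial two-fold dilutions in triplicate. Viability read by crystal violet stain at 490 nm. IC50 taken from dose-response plots. Ratio uses this IC50 against the MABA MIC for M. tuberculosis.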

[11] = test system: Mycobacterium tuberculosis; assay: Antimycobacterial activity against Mycobacterium tuberculosis RCMB 010126 clinical isolate after 7 days by MABA; format: functional; conditions: Mycobacterium tuberculosis, RCMB 010126, 168 h
Outline: (§4)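 Inoculum from fresh LJ culture resuspended in 7H9-S broth with casitone, glycerol and OADC, adjusted to McFarland No. 1 and diluted 1:20. Serial two-fold compound dilutions in 7H9-S; isoniazid reference. Incubated 7 days at 37°C in air, then Alamar blue added and incubated overnight. Percent inhibition = 1 − (test well/growth-control mean) × 100; MIC = lowest concentration preventing blue-to-pink change.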

Aspergillus fumigatus [12] = assay: Antimicrobial activity against Aspergillus fumigatus RCMB 02568 assessed as diameter of zone inhibition at 100 ug/ml after 48 hrs by agar well diffusion assay; format: functional; conditions: for zone of inhibition at 100 µg/mL: RCMB 02568, 48 h, read-out: DIZ; outline: as §2
Staphylococcus aureus [13] = assay: Antimicrobial activity against Staphylococcus aureus RCMB 010028 assessed as diameter of zone inhibition at 100 ug/ml after 24 hrs by agar well diffusion assay; format: functional; conditions: for zone of inhibition at 100 µg/mL: RCMB 010028, 24 h, read-out: DIZ; outline: as §3
[14] = test system: Mycobacterium tuberculosis; assay: Antimycobacterial activity against Mycobacterium tuberculosis RCMB 010126 clinical isolate assessed as inhibition zone after 7 days by MABA; format: functional; outline: as §4
Staphylococcus aureus [15] = assay: Antimicrobial activity against Staphylococcus aureus RCMB 010028 after 24 hrs by serial dilution method; format: functional; conditions: RCMB 010028, 24 h; outline: as §1
Escherichia coli [16] = assay: Potency index, ratio of ciprofloxacin MIC to test compound MIC for Escherichia coli RCMB 010052; format: functional
Streptococcus pneumoniae [17] = assay: Potency index, ratio of ampicillin MIC to test compound MIC for Streptococcus pneumoniae RCMB 010010; format: functional

Row | SMILES | MIC (Escherichia coli [1]) | MIC (Streptococcus pneumoniae [2]) | zone of inhibition at 100 µg/mL (Candida albicans [3]) | MIC (Pseudomonas aeruginosa [4]) | zone of inhibition at 100 µg/mL (Streptococcus pneumoniae [5]) | DIZ (Pseudomonas aeruginosa [6]) | IC50 (WI-38) | MIC (Aspergillus fumigatus [7]) | MIC (Candida albicans [8]) | zone of inhibition at 100 µg/mL (Escherichia coli [9]) | selectivity ratio [10] | MIC [11] | zone of inhibition at 100 µg/mL (Aspergillus fumigatus [12]) | zone of inhibition at 100 µg/mL (Staphylococcus aureus [13]) | inhibition zone (IZ) [14] | MIC (Staphylococcus aureus [15]) | further results
1 | COc1ccc(OC)c(/C=N/NC(=O)c2ccc(-c3cccc(Cl)c3)nc2C)c1 | 0.98 µg/mL (≈ 2.39 µM) | 0.98 µg/mL (≈ 2.39 µM) | 21.2 mm | inactive | 22.5 mm | inactive | 188 µg/mL (≈ 459 µM) | 0.98 µg/mL (≈ 2.39 µM) | 1.95 µg/mL (≈ 4.76 µM) | 22.3 mm | 482 | 0.39 µg/mL (≈ 0.952 µM) | 22.6 mm | 21.3 mm | 82.35 mm | 1.95 µg/mL (≈ 4.76 µM) | 
2 | COc1ccc(/C=N/NC(=O)c2ccc(-c3ccc(Cl)cc3)nc2C)cc1OC |  |  |  |  |  | inactive | 443 µg/mL (≈ 1080 µM) |  |  |  | 284 | 1.56 µg/mL (≈ 3.81 µM) |  |  | 61.32 mm |  | diameter of the inhibition zone (DIZ) (Candida albicans [3]): inactive; diameter of the inhibition zone (DIZ) (Streptococcus pneumoniae [5]): inactive; diameter of the inhibition zone (DIZ) (Escherichia coli [9]): inactive; diameter of the inhibition zone (DIZ) (Aspergillus fumigatus [12]): inactive; diameter of the inhibition zone (DIZ) (Staphylococcus aureus [13]): inactive
3 | COc1cccc(/C=N/NC(=O)c2ccc(-c3ccc(Cl)cc3)nc2C)c1O | 1.95 µg/mL (≈ 4.93 µM) | 0.98 µg/mL (≈ 2.48 µM) | 20.3 mm | inactive | 22.3 mm | inactive | 500 µg/mL (≈ 1260 µM) | 1.95 µg/mL (≈ 4.93 µM) | 3.9 µg/mL (≈ 9.85 µM) | 21.5 mm | 1280 | 0.39 µg/mL (≈ 0.985 µM) | 21.3 mm | 20.5 mm | 80.63 mm | 1.95 µg/mL (≈ 4.93 µM) | 
4 | COc1cc(/C=N/NC(=O)c2ccc(-c3ccc(Cl)cc3)nc2C)cc(OC)c1OC | 1.95 µg/mL (≈ 4.43 µM) | 1.95 µg/mL (≈ 4.43 µM) | 20.4 mm | inactive | 21.3 mm | inactive | 41.1 µg/mL (≈ 93.4 µM) | 0.98 µg/mL (≈ 2.23 µM) | 1.95 µg/mL (≈ 4.43 µM) | 21.3 mm | 52.7 | 0.78 µg/mL (≈ 1.77 µM) | 21.8 mm | 23.4 mm | 68.42 mm | 0.98 µg/mL (≈ 2.23 µM) | 
5 | Cc1nc(-c2cccc(Cl)c2)ccc1C(=O)N/N=C/c1ccc(Cl)cc1 | 0.49 µg/mL (≈ 1.28 µM) | 1.95 µg/mL (≈ 5.07 µM) | 17.9 mm | inactive | 21.3 mm | inactive |  | 1.95 µg/mL (≈ 5.07 µM) | 3.9 µg/mL (≈ 10.1 µM) | 23.7 mm |  | 6.24 µg/mL (≈ 16.2 µM) | 20.3 mm | 19.6 mm | 43.25 mm | 1.95 µg/mL (≈ 5.07 µM) | Ratio (Escherichia coli [16]): 2
6 | COc1cc(/C=N/NC(=O)c2ccc(-c3cccc(Cl)c3)nc2C)cc(OC)c1OC | 0.49 µg/mL (≈ 1.11 µM) | 0.49 µg/mL (≈ 1.11 µM) | 21.4 mm | inactive | 23.1 mm | inactive | 495 µg/mL (≈ 1130 µM) | 0.98 µg/mL (≈ 2.23 µM) | 0.49 µg/mL (≈ 1.11 µM) | 25.3 mm | 635 | 0.78 µg/mL (≈ 1.77 µM) | 23.3 mm | 21.3 mm | 70.48 mm | 1.95 µg/mL (≈ 4.43 µM) | Ratio (Streptococcus pneumoniae [17]): 2; Ratio (Escherichia coli [16]): 2
7 | O=C(N/N=C/c1ccc(Cl)cc1)c1c[nH]c2cc(Cl)ccc2c1=O | 7.81 µg/mL (≈ 21.7 µM) | 15.6 µg/mL (≈ 43.4 µM) | 15.2 mm | inactive | 17.1 mm | inactive |  | 15.6 µg/mL (≈ 43.4 µM) | 31.2 µg/mL (≈ 86.8 µM) | 18.3 mm |  | 99.8 µg/mL (≈ 277 µM) | 17.3 mm | 16.2 mm | 19.35 mm | 31.2 µg/mL (≈ 86.8 µM) | 
